Shown are actives, neighbours in structure and some others; about 1.7% of the full set was active somewhere.
NS3 helicase inh: inhibitors of Hepatitis C virus NS3 helicase; NS3 helicase DNA unwinding, Cy5 molecular beacon fluorescence; inhibition, % at 10.9 µM; 0.56% of 290,000 active; AID 1800;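 active = inhibition above the mean of all tested compounds plus 3 SD, set per campaign, cut at about 35% in these data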;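 also: 0% = DMSO wells and 100% = thioflavine S control wells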
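Material: hepatitis C virus NS3 helicase domain fragment enzyme; measured by: Cy5 fluorescence, 0 and 60 min reads; control set: DMSO and thioflavine S; incubation: 60 min unwinding reaction at 25 °C after ATP addition; read-out basis: % inhibition from 60/0 min fluorescence ratio, DMSO 0%, thioflavine S 100%; repeats: singlicate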
EBNA-1 inh: blocks EBNA-1 binding to DNA. EBNA-1 DNA binding, fluorescence polarization. inhibition, % at 14.8 µM. 0.34% of 300,000 active; in the data active = inhibition above about 28%
ZTA counter: blocks Epstein-Barr virus ZTA, an EBNA-1 counter-screen; AID 2234; ZTA-DNA binding, fluorescence polarization; 0.15% of 320,000 active; inhibition, % at 11 µM; in the data active = inhibition above about 33%
EBV gp42 inh: EBV gp42 inhibition | Fluorescence polarization binding assay, mP read-out | 0.42% of 220,000 active | Q1HVG2 | inhibition, % (tested at 21.74 µM); in the data active = inhibition above about 50%
HCV core dimer: HCV core protein dimerization inhibition | TR-FRET GST/Flag-core106 dimerization, 1536-well | inhibition, % at 5 µM | 0.33% of 300,000 active | AID 1899;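 active = inhibition above the mean of all tested compounds plus 3 SD, set per screening campaign, cut at about 45% in these data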
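Test system: GST/Flag-tagged HCV core106 proteins; Medium: KF-containing HEPES buffer, pH 7.45, DTT, CHAPS, BSA; Times: compound-protein-antibody incubation 4 h at 22.5 °C; Detection: TR-FRET 671 and 617 nm emission; Benchmarks: wells lacking GST-core106 and wells with excess unlabelled core106.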
MEX-5 binding: C. elegans MEX-5 TCR-2 RNA binding activity; 0.38% of 300,000 active; Q9XUB2; activity score (negative = inhibition of binding), % at 10 µM; MEX-5/FITC-TCR2 RNA binding, fluorescence polarization; stronger effect = lower value;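 active = inhibition past about -25% in most replicates, and total fluorescence under double the plate's negative control median, limit read from the data; inconclusive = replicates evenly split on the limit, or fluorescence at least double controls; inactive = too little inhibition in most replicates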;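 also: 0% = DMSO and -100% = 5 µM competing unlabeled TCR2 RNA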
Target sequence (Q9XUB2 whole entry, looked up): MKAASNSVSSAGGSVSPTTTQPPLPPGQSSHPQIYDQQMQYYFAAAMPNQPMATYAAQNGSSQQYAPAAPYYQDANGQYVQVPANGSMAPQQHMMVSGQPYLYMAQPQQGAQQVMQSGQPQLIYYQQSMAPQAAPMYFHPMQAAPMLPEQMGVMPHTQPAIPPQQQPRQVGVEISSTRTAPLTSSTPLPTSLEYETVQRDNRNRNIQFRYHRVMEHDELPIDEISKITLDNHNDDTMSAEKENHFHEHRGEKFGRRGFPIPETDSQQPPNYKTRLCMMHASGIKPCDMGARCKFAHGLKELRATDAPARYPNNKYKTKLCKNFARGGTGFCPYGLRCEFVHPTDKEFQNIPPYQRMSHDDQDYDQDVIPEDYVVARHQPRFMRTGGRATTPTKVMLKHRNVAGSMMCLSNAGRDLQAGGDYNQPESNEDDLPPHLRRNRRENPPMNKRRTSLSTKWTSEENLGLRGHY
* = called active by the depositor; ? = inconclusive; . = no result given; + = active, no number; ! = not confirmed by another sample.

SMILES	NS3 helicase inh	EBNA-1 inh	ZTA counter	EBV gp42 inh	HCV core dimer	MEX-5 binding
CCOC(=O)c1c(/N=C/c2c(O)n(-c3ccc(F)cc3)c(=S)[nH]c2=O)sc2c1CCCC2	2	7	4	56*	1	1
Cc1cc(C=C2C(=O)NC(=O)NC2=O)c(C)n1-c1cccnc1	5	2	12	0	3	-71*
CC(Cc1ccccc1)/[N+]([O-])=C\c1ccc(C(F)(F)F)cc1 (centres undefined)	.	1	-3	.	-19	0
COc1ccc(Cc2c(O)[nH]c(=S)[nH]c2=O)cc1	7	.	.	.	.	-5
Cc1cc(/C=C2\C(=O)NC(=O)N(c3ccc(Cl)cc3)C2=O)c(C)n1-c1sc2c(c1C#N)CCCC2	28	2	10	-73	47*	5
CCN(CC(=O)Nc1ccc(NC(C)=O)cc1)C(=O)CSC(c1ccccc1)c1ccccc1	.	.	-6	.	.	.
O=c1[nH]c(=O)n(-c2ccc(Br)cc2)c(O)c1C=NC(CO)(CO)CO	-1	5	4	-5	4	0
CC[C@@H](CO)NC(=O)[C@@H]1C=C2c3cccc4c3c(cn4C)C[C@H]2N(C)C1	-6	-4	0	53*!	-5	-31*
O=c1[nH]c(=S)n(Cc2ccco2)c(O)c1C=NCc1cccs1	3	0	5	2	55*	-3
Cc1ccc(N2C(=O)NC(=O)/C(=C\c3cc(C)n(-c4ccc(C(=O)O)cc4)c3C)C2=O)cc1	26	11	12	.	17	-35*
COc1ccc(OC)c(N2C(=O)NC(=O)/C(=C/c3ccc([N+](=O)[O-])s3)C2=O)c1	25	-3	14	1	8	-42*
CN1/C(=C\C=C2C(=O)NC(=O)NC2=O)C(C)(C)c2ccccc21	8	-14	10	-314	-6	-86*
O=C(O)C1C2CC3CC(C2)CC1(n1ncc(N2CCC4(CC2)OCCO4)c(Cl)c1=O)C3 (centres undefined)	-3	-12	-6	-2	0	0
O=C(N/N=C/c1c(O)n(C2CC2)c(=S)[nH]c1=O)c1ccccc1O	12	5	8	0	4	-60*
C=C1C(=O)[C@@]23C[C@H]4[C@@H]5[C@@]6(C)CCC[C@@]57[C@@H]2[C@@H](O)[C@@H]1C[C@H]3[C@H]7N4C6	.	-3	6	.	5	1
CCc1ccc(N2C(=O)NC(=O)/C(=C\c3cccn3CCOc3ccc(C(C)C)cc3)C2=O)cc1	1	-7	-7	-3	-1	-36*
O=C(N/N=C/c1c(O)n(CCC2=CCCCC2)c(=O)[nH]c1=O)c1ccccc1	12	-8	8	2	1	-1
N=Cc1c(O)n(-c2ccc(C34CC5CC(CC(C5)C3)C4)cc2)c(=O)[nH]c1=O	12	29*	21	-91	35	0
CC(C)[C@]12CC(=O)[C@H](C)[C@H]1C2	.	.	-4	.	.	.
Cc1cc(N2CCCC2)ccc1C=C(C#N)C#N	8	6	-4	85*	-3	?
Cc1ccccc1-n1c(O)c(/C=N/NC(=O)c2ccccc2O)c(=O)[nH]c1=S	13	-5	2	-15	1	-29*
CC(C)C[C@H]1C(=O)N2CCC[C@H]2[C@]2(O)O[C@](NC(=O)[C@@H]3C=C4c5cccc6[nH]cc(c56)C[C@H]4N(C)C3)(C(C)C)C(=O)N12	.	8	5	.	42	.
COC(=O)C1C=C2c3cccc4[nH]cc(c34)CC2N(C)C1 (centres undefined)	3	.	.	114*	.	.
Cc1ccc(N2C(=O)NC(=O)/C(=C\c3cc(C)n(-c4cc(C(=O)O)cc(C(=O)O)c4)c3C)C2=O)cc1	19	-5	20	.	1	-1
CN1CCN(S(=O)(=O)c2ccc(Cl)nc2)CC1	-4	4	-24	-11	-15	0
SMILES	NS3 helicase inh	EBNA-1 inh	ZTA counter	EBV gp42 inh	HCV core dimer	MEX-5 binding
Cc1cc(OC(C)C(=O)NCc2ccncc2)c2c3c(c(=O)oc2c1)CCCC3 (centres undefined)	32	-10	3	.	-6	4
O=c1[nH]c(=O)n(CCc2ccc(F)cc2)c(O)c1C=NCCCn1ccnc1	-5	-9	-10	-53	-4	-40*
O=C1NC(=S)N(C2CC2)C(=O)/C1=C/c1ccc2c(c1)CCN2CCCCl	36	-5	8	17	35	-1
Cc1cccc(N2C(=O)NC(=O)/C(=C/c3ccc([N+](=O)[O-])o3)C2=O)c1	33	18	37*	-20	1	.
O=C(c1cccnc1)c1cc2ccccc2[nH]1	-25	-6	3	3	3	-2
COc1cc(O)c(C(=O)O)c(-c2cc(O)c(O)cc2C)c1	.	1	-6	-10	-2	-62*
CCNC(=O)NC(=O)C(C)OC(=O)c1c(C)nn(Cc2ccccc2)c1Cl (centres undefined)	7	-2	-6	0	-1	4
CCOC(=O)c1ccc(NC(=O)c2c(O)[nH]c(=O)[nH]c2=O)cc1	4	-2	-3	77*	-2	-4
CN1CCC(O)(c2cccs2)C(C(=O)c2cccs2)C1 (centres undefined)	8	-1	1	.	1	0
COC(=O)C1=C(c2cccc(C#N)c2)C[C@@H]2CC[C@H]1N2C(=O)NCCCOC(C)C	.	.	18	.	.	.
COc1ccc(-n2c(Cc3cccc([N+](=O)[O-])c3)nc3ccccc3c2=O)cc1	0	-2	-7	-6	-11	1
CN1/C(=C\C=C\C2=[N+](C)c3ccc4ccccc4c3C2(C)C)C(C)(C)c2ccccc21	33	101*	+	97*	-22	.
CCOC(=O)c1c(/N=C/c2c(O)n(-c3ccccc3F)c(=S)[nH]c2=O)sc2c1CCCC2	-1	0	11	130*	14	-9
CCC(CO)NC(=O)C1C=C2c3cccc4[nH]cc(c34)CC2N(C)C1 (centres undefined)	-37	0	11	22	3	-15
O=C(O)CCC(=O)NCCC1=c2ccccc2=N/C1=C\c1c(O)n(Cc2ccc(F)cc2)c(=S)[nH]c1=O	-16	8	7	82*	11	-1
Cc1nonc1OCCNCCNc1ccc([N+](=O)[O-])c2cccnc12	-1	-4	-2	-6	2	-27*
CN(C)C(=O)Oc1c(Cl)cc(Cl)c2cccnc12	-11	3	-14	-1	-4	2
O=C(NCCO)c1nsnc1NCCCl	-5	5	-1	-5	1	-2
Cc1cc(N2CCCCC2)ccc1C=C1C(=O)N(C)C(=S)N(C)C1=O	10	-9	-26	-23	1	3
COc1cc(C(=O)OC2C[C@H]3CC[C@@H](C2)N3)ccc1O (some centres undefined)	-13	16	1	.	2	-3

Source: PubChem BioAssay
